Test results taken from ChEMBL document CHEMBL3632545, “1,3-Disubstituted and 1,3,3-trisubstituted adamantyl-ureas with isoxazole as soluble epoxide hydrolase inhibitors” (Bioorg Med Chem Lett, 2015).
Values after ≈ are worked out from the molar mass of the structure shown.

Key:
[1] = target: T1, Bifunctional epoxide hydrolase 2 (Homo sapiens, UniProt P34913); test: Inhibition of recombinant human soluble epoxide hydrolase using CMNPC as substrate by kinetic fluorescent assay
T1 sequence (P34913 whole entry): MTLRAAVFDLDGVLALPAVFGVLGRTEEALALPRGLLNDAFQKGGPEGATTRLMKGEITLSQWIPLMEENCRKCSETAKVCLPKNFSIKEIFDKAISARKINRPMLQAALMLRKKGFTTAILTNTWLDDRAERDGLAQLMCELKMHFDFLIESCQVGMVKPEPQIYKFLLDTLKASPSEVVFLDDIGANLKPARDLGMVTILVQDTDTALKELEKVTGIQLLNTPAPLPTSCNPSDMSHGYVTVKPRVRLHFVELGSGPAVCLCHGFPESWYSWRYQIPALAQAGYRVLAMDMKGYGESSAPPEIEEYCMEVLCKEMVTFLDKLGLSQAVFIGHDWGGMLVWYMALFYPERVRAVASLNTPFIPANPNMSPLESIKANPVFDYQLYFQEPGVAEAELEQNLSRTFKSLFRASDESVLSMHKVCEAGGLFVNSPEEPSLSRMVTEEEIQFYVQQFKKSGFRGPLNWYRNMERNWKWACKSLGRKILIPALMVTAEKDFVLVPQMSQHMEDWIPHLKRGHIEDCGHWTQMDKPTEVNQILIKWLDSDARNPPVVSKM
Summary of the method: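 Recombinant purified human sEH, CMNPC substrate, kinetic fluorescence read-out; IC50 derived. Where reported, values are the mean ± standard deviation of three separate measurements.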

[2] = Solubility of compound in sodium phosphate buffer at pH 7.4; type: physicochemical
Summary of the method: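 Measured in 0.1 M sodium phosphate buffer, pH 7.4, containing 1% DMSO; reported as a concentration range bracketing the solubility limit (μM).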

[3] = Metabolic stability in human liver microsomes assessed as compound remaining at 1 uM after 30 mins by LC/MS/MS analysis in presence of NADPH generating system; type: ADME; details: read-out: Stability
Summary of the method: (§1)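 Compound at 1 μM incubated with human liver microsomes (1 mg/mL) at 37°C for 30 minutes, with or without an NADPH generating system. Read-out is percent of compound remaining. Values are the average of triplicates ± standard deviation.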

[4] = Metabolic stability in human liver microsomes assessed as compound remaining at 1 uM after 30 mins by LC/MS/MS analysis in absence of NADPH generating system; type: ADME; details: read-out: Stability; summary of the method: as §1

In the case of CC(C)c1cc(C2CCCN2C(=O)NCC23CC4CC(CC(C4)C2)C3)no1 (stereo unspecified), the IC50 [1] is reported as 247 nM and the solubility [2] is reported as 250 µM (≈ 92.9 µg/mL).

Work on CC(C)c1cc(CNC(=O)NCC23CC4CC(CC(C4)C2)C3)on1 yielded an IC50 [1] of 44.6 nM and a solubility [2] of 125 µM (≈ 41.4 µg/mL).

Cc1cc(C2CCCN2C(=O)NCC23CC4CC(CC(C4)C2)C3)no1 (stereo unspecified) gave an IC50 [1] of 524 nM and a solubility [2] of 525 µM (≈ 180 µg/mL).

Molecule Cc1cc(C2CCCN2C(=O)NCC23CC4CC(CC(C4)C2)C3)on1 (stereo unspecified) has an IC50 [1] of 91 nM and a solubility [2] of 575 µM (≈ 197 µg/mL).

Molecule O=C(NCc1cc(-c2ccco2)on1)NCC12CC3CC(CC(C3)C1)C2 has a remaining at 0.5 h, 1 µM [3] of 0.4%, an IC50 [1] of 4.9 nM and a remaining at 0.5 h, 1 µM [4] of 91%. The solubility [2] was 75 µM (≈ 26.7 µg/mL).

With Cc1cc(CNC(=O)NCC23CC4CC(CC(C4)C2)C3)on1 the remaining at 0.5 h, 1 µM [3] was 2.9%, the IC50 [1] was 6.7 nM and the remaining at 0.5 h, 1 µM [4] was 72%. For the same molecule, the solubility [2] was 450 µM (≈ 137 µg/mL).

CCc1cc(CNC(=O)NCC23CC4CC(CC(C4)C2)C3)on1 gave an IC50 [1] of 29.4 nM and a solubility [2] of 300 µM (≈ 95.2 µg/mL).

Work on CC12CC3CC(C)(C1)CC(NC(=O)NCc1cc(-c4cccc(F)c4)no1)(C3)C2 yielded a remaining at 0.5 h, 1 µM [3] of 0.4%, an IC50 [1] of 17 nM and a remaining at 0.5 h, 1 µM [4] of 92%. The solubility [2] was 75 µM (≈ 29.8 µg/mL).

COc1ccc(-c2cc(CNC(=O)NCC34CC5CC(CC(C5)C3)C4)no2)cc1 showed a remaining at 0.5 h, 1 µM [3] of 0.8%, an IC50 [1] of 12.9 nM and a remaining at 0.5 h, 1 µM [4] of 87%. It also gave a solubility [2] of 100 µM (≈ 39.6 µg/mL).

Work on CC(C)c1cc(CN(C)C(=O)NCC23CC4CC(CC(C4)C2)C3)no1 yielded an IC50 [1] of 576 nM and a solubility [2] of 200 µM (≈ 69.1 µg/mL).

With Cc1ccc(-c2cc(CNC(=O)NCC34CC5CC(CC(C5)C3)C4)no2)cc1 the remaining at 0.5 h, 1 µM [3] was 0.4%, the IC50 [1] was 15.4 nM and the remaining at 0.5 h, 1 µM [4] was 97%. The solubility [2] was 75 µM (≈ 28.5 µg/mL).

With O=C(NCc1cc(-c2cccc(F)c2)no1)NCC12CC3CC(CC(C3)C1)C2 the remaining at 0.5 h, 1 µM [3] was 0.3%, the IC50 [1] was 16.6 nM and the remaining at 0.5 h, 1 µM [4] was 97%. It also gave a solubility [2] of 75 µM (≈ 28.8 µg/mL).

With Cc1cc(CNC(=O)NC23CC4CC(C)(CC(C)(C4)C2)C3)on1 the remaining at 0.5 h, 1 µM [3] was 0.1%, the IC50 [1] was 123 nM and the remaining at 0.5 h, 1 µM [4] was 83%. It also gave a solubility [2] of 200 µM (≈ 63.5 µg/mL).

In the case of CC12CC3CC(C)(C1)CC(NC(=O)NCc1cc(-c4ccco4)on1)(C3)C2, the remaining at 0.5 h, 1 µM [3] is reported as 0.3%, the IC50 [1] is reported as 4.1 nM and the remaining at 0.5 h, 1 µM [4] is reported as 95%. For the same molecule, the solubility [2] was 75 µM (≈ 27.7 µg/mL).

For COc1ccc(-c2cc(CNC(=O)NC34CC5CC(C)(CC(C)(C5)C3)C4)no2)cc1, the remaining at 0.5 h, 1 µM [3] was 0.4%, the IC50 [1] was 15 nM and the remaining at 0.5 h, 1 µM [4] was 102%. For the same molecule, the solubility [2] was 25 µM (≈ 10.2 µg/mL).

In the case of O=C(NCc1cc(-c2ccc(F)cc2)no1)NCC12CC3CC(CC(C3)C1)C2, the IC50 [1] is reported as 10.5 nM and the solubility [2] is reported as 50 µM (≈ 19.2 µg/mL).

With CC(C)c1cc(CN(C)C(=O)NCC23CC4CC(CC(C4)C2)C3)on1 the IC50 [1] was 191 nM and the solubility [2] was 350 µM (≈ 121 µg/mL).

For Cc1ccc(-c2cc(CNC(=O)NC34CC5CC(C)(CC(C)(C5)C3)C4)no2)cc1, the remaining at 0.5 h, 1 µM [3] was 0.4%, the IC50 [1] was 25.8 nM and the remaining at 0.5 h, 1 µM [4] was 115%. It also gave a solubility [2] of 125 µM (≈ 49.2 µg/mL).
